Measured values: ChEMBL document CHEMBL3997851, “Design and Synthesis of Mercaptoacetamides as Potent, Selective, and Brain Permeable Histone Deacetylase 6 Inhibitors” (ACS Med Chem Lett, 2017)
Calls of active or inactive are those of the source. No cut-off for these calls is given here.

Assays:
Homo sapiens = species on record: Homo sapiens; experiment: Selectivity ratio of IC50 for human HDAC1 to IC50 for human HDAC6
In short: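 HDAC1 and HDAC6 IC50s are each the mean of two experiments.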

Histone deacetylase 1 [1] = biological target: T1, Histone deacetylase 1 (Homo sapiens, UniProt Q13547); experiment: Inhibition of human HDAC1 using RHKKAc as substrate by fluorescence assay
T1 sequence (Q13547 whole entry): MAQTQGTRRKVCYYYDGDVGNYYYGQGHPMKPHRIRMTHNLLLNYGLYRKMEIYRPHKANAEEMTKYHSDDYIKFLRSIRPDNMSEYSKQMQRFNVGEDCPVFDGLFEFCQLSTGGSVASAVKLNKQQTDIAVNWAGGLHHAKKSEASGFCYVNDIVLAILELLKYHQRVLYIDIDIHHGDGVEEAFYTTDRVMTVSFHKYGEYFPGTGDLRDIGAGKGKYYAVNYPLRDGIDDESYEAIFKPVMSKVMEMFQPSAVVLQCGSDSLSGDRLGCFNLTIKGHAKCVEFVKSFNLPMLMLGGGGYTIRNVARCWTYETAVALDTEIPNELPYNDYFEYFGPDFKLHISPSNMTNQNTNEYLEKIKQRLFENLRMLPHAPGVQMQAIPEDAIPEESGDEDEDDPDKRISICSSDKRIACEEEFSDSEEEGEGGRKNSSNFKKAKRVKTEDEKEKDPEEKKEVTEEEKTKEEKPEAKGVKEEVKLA

[2] = biological target: T2, Protein deacetylase HDAC6 (Homo sapiens, UniProt Q9UBN7); experiment: Inhibition of human HDAC6 using RHKKAc as substrate by fluorescence assay
T2 sequence (Q9UBN7 whole entry): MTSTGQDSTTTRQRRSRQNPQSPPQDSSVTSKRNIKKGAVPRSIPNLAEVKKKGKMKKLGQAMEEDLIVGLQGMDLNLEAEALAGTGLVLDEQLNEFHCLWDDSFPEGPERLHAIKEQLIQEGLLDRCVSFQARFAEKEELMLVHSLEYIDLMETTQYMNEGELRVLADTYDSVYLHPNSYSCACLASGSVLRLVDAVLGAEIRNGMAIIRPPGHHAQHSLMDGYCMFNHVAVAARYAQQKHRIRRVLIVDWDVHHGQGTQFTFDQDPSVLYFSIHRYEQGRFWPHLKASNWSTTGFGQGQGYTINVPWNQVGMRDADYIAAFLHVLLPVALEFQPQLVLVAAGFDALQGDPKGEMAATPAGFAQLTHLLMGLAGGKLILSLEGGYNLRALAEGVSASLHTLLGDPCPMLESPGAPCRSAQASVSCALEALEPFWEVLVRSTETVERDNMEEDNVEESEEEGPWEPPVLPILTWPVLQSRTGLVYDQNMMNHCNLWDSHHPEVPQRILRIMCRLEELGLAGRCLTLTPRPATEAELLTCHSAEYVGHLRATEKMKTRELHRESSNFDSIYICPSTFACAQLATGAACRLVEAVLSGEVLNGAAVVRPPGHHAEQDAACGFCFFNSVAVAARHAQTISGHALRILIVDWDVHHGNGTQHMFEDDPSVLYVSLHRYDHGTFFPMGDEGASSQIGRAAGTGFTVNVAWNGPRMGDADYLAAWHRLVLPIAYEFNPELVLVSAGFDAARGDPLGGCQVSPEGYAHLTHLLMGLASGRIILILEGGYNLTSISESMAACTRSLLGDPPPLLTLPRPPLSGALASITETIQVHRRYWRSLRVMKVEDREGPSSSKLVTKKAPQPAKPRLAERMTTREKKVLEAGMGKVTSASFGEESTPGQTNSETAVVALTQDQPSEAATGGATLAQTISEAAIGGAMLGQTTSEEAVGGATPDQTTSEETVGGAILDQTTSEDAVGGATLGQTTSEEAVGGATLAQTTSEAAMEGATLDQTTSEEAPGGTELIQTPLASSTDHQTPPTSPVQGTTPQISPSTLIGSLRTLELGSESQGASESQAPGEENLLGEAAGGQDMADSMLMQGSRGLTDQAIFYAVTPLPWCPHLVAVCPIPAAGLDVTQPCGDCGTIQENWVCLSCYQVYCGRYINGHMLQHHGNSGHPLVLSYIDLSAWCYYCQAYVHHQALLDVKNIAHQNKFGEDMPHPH

Histone deacetylase 1 [3] = biological target: T1, Histone deacetylase 1; experiment: Inhibition of HDAC1 in HEK293 cells assessed as increase in histone H3 acetylation at 5 uM after 24 hrs by Western blot method; format: cell-based
In short: (§1)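 HEK293 cells are treated with compound, and acetylated tubulin and histone H3 are detected by Western blot with GAPDH as loading control. Each blot carries a tubastatin 10 µM positive control and a DMSO or medium negative control.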

[4] = Half life in human liver microsomes in presence of NADPH; format: ADME, microsome
In short: (§2)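 Incubated in pooled liver microsomes (human or mouse as per line) with NADPH cofactor; all tests run in duplicate.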

[5] = Half life in mouse liver microsomes in presence of NADPH; format: ADME, microsome; in short: as §2
Liver [6] = experiment: Prodrug conversion in mouse liver microsomes assessed as N-[4-[(5,7-Dichloroquinolin-8-yl)amino]butyl]-2-mercaptoacetamide formation measured over 60 mins; format: ADME, microsome; conditions: 1 h
In short: (§3)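 Disulfide prodrug incubated with pooled human or mouse liver microsomes, with the released free mercaptoacetamide measured over time. Percent released is taken as the measured thiol concentration divided by twice the initial prodrug concentration.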

[7] = biological target: T3, Protein deacetylase HDAC6 (Homo sapiens) (UniProt Q9UBN7); experiment: Inhibition of HDAC6 in HEK293 cells assessed as induction of tubulin acetylation after 24 hrs by Western blot method; format: cell-based; in short: as §1
T3 sequence (whole entry): T2 sequence (Q9UBN7 whole entry)

Mus musculus = experiment: In vivo inhibition of HDAC6 in C57Bl/6J mouse assessed as increase in tubulin acetylation in cerebral cortex at 20 mg/kg, ip first dose administered in evening followed by second dose in next day morning measured 6 hrs post last dose by Western blot method relative to vehicle-treated control; format: functional; parameters: scale not given: the % may be the effect or the level left
In short: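 Mice (n=3) are dosed 20 mg/kg IP at 18:00, then dosed again at 20 mg/kg at 10:00 the next morning, and killed 6 h later. Cortex is taken for Western blot of acetyl-tubulin with GAPDH as loading control. Densitometric acetyl-tubulin/GAPDH ratio is expressed as % of vehicle-treated mice; significance is set at p<0.05.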

[8] = Metabolic stability in human liver microsomes assessed as parent compound remaining at 60 mins in presence of NADPH; format: ADME, microsome; conditions: read-out: Stability; in short: as §2
Liver [9] = experiment: Prodrug conversion in human liver microsomes assessed as N-[4-[(5,7-Dichloroquinolin-8-yl)amino]butyl]-2-mercaptoacetamide formation measured over 60 mins; format: ADME, microsome; conditions: 1 h; in short: as §3
[10] = Metabolic stability in mouse liver microsomes assessed as parent compound remaining at 60 mins in presence of NADPH; format: ADME, microsome; conditions: read-out: Stability; in short: as §2
Liver [11] = experiment: Prodrug conversion in human liver microsomes assessed as N-[5-(5,6-Dichloro-1H-indol-1-yl)pentyl]-2-mercaptoacetamide formation measured over 60 mins; format: ADME, microsome; in short: as §3
Liver [12] = experiment: Prodrug conversion in mouse liver microsomes assessed as N-[5-(5,6-Dichloro-1H-indol-1-yl)pentyl]-2-mercaptoacetamide formation measured over 60 mins; format: ADME, microsome; in short: as §3

| SMILES | Ratio IC50 (Homo sapiens) | IC50 (Histone deacetylase 1 [1]) [µM] | IC50 [2] [nM] | inhibition (Histone deacetylase 1 [3]) | half-life [4] [min] | half-life [5] [min] | Drug metabolism (Liver [6]) | inhibition [7] | Activity (Mus musculus) [%] | remaining at 1 h [8] [%] | Drug metabolism (Liver [9]) | remaining at 1 h [10] [%] | Drug metabolism (Liver [11]) | Drug metabolism (Liver [12]) |
| --- | --- | --- | --- | --- | --- | --- | --- | --- | --- | --- | --- | --- | --- | --- |
| O=C(CS)NCCCCCCn1ccc2cc(Cl)c(Cl)cc21 | > 470 | > 30 | 63.9 |  |  |  |  |  |  |  |  |  |  |  |
| O=C(CS)NCC(S)CCCn1ccc2cc(Cl)c(Cl)cc21 (stereo unspecified) |  |  | 534 |  |  |  |  |  |  |  |  |  |  |  |
| O=C(CSSCC(=O)NCCCCNc1c(Cl)cc(Cl)c2cccnc12)NCCCCNc1c(Cl)cc(Cl)c2cccnc12 |  |  |  | Active | 20.7 | 25.9 | Metabolite_Detected | Dose-dependent effect | 30 | 8.5 | Metabolite_Detected | 18.2 |  |  |
| CC(C)C(=O)SCC(=O)NCCCCCn1ccc2cc(Cl)c(Cl)cc21 |  |  |  |  | < 1 | < 1 |  | Dose-dependent effect |  | < 1 |  | < 1 | Metabolite_Detected | Metabolite_Detected |
| O=C(CS)NCCCCCOc1c(Cl)cc(Cl)c2cccnc12 | > 901 | > 30 | 33.3 |  |  |  |  |  |  |  |  |  |  |  |
| O=C(CS)NCCCCNc1c(Cl)cc(Cl)c2cccnc12 |  | 6.88 | 2.79 |  | 32.2 | 91.2 |  |  |  | 22.3 |  | 61.7 |  |  |
| O=C(CS)NCCCCCn1ccc2cc(Cl)c(Cl)cc21 | 657 | 7.49 | 11.4 |  | 35.2 | 41.3 |  | Dose-dependent effect |  | 25.3 |  | 29.5 |  |  |
| O=C(CS)NCCCCCNc1c(Cl)cc(Cl)c2cccnc12 | 444 | 6.57 | 14.8 |  | 42.5 | 51 |  |  |  | 32.1 |  | 39.6 |  |  |
| O=C(CS)NCCCCCCn1ccc2cc(F)c(Cl)cc21 | 450 | 29.3 | 65.1 |  |  |  |  |  |  |  |  |  |  |  |
| O=C(CS)NCCCCCCn1cc(Cl)c2cc(Cl)c(Cl)cc21 | > 124 | > 30 | 241 |  |  |  |  |  |  |  |  |  |  |  |
| CC(C)c1cn(CCCCCCNC(=O)CS)c2cc(Cl)c(Cl)cc12 | 18 | 28.7 | 1570 |  | 48.8 | 70 |  |  |  | 33.3 |  | 44.3 |  |  |
| O=C(CSSCC(=O)NCCCCCn1ccc2cc(Cl)c(Cl)cc21)NCCCCCn1ccc2cc(Cl)c(Cl)cc21 |  |  |  | Active | 49.5 | 24.8 |  | Dose-dependent effect | 40 | 40.5 |  | 18.2 | Metabolite_Detected | Metabolite_Detected |
